The values below come from ChEMBL document CHEMBL3102831 (Bioorg Med Chem Lett, 2014).

Assay [1] can be described thus: Cytotoxicity against human SPCA2 cells after 48 hrs by MTT assay. Format: functional, cell-based. The settings on record: SPCA2, 48 h.
In assay [2] the test system is HCT-116. Put plainly: Induction of apoptosis in human HCT116 cells assessed as necrotic cells at 3 uM after 24 hrs using annexin V-FITC/propidium iodide by flow cytometry (reference value: 2.8%). Format: functional.
In assay [3] the test system is DNA. Put plainly: Binding affinity to calf thymus DNA at compound and GelRed ratio 1:1 to 9:1 by fluorescence emission spectra analysis. Format: nucleic-acid assay. The settings on record: Bos taurus. The procedure, abridged:
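Competitive displacement assay. GelRed was pre-incubated with ct-DNA for 30 min at [GelRed]/[DNA] = 1:10, then titrated with compound. Emission was read around 590 nm with 350 nm excitation. Quenching constant Kq was obtained by linear Stern–Volmer fitting.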

The subject of assay [4] is HCT-116. Description: Induction of apoptosis in human HCT116 cells assessed as late apoptotic cells at 3 uM after 24 hrs using annexin V-FITC/propidium iodide by flow cytometry (reference value: 3.3%). Format: functional. (In general: In flow cytometry, cells or beads pass a laser one at a time.)
Assay [5] deals with HCT-116. Put plainly: Induction of apoptosis in human HCT116 cells assessed as early apoptotic cells at 5 uM after 24 hrs using annexin V-FITC/propidium iodide by flow cytometry (reference value: 3.9%). The format is functional.
The subject of assay [6] is HCT-116. Description: Induction of apoptosis in human HCT116 cells assessed as viable cells at 3 uM after 24 hrs using annexin V-FITC/propidium iodide by flow cytometry (reference value: 90%). The format is functional. The settings on record: HCT-116, 24 h, read-out: Activity.
Assay [7] concerns HCT-116. Put plainly: Cell cycle arrest in human HCT116 cells assessed as accumulation at G1 phase at 3 uM after 48 hrs using propidium iodide staining by FACS analysis (reference value: 39.08%). Format: functional.
Assay [8] deals with HCT-116. Description: Cell cycle arrest in human HCT116 cells assessed as accumulation at S phase at 5 uM after 48 hrs using propidium iodide staining by FACS analysis (reference value: 36.84%). Format: functional.
Assay [9] deals with HCT-116. Description: Induction of apoptosis in human HCT116 cells assessed as early apoptotic cells at 3 uM after 24 hrs using annexin V-FITC/propidium iodide by flow cytometry (reference value: 3.9%). The format is functional.
Assay [10] relates to DNA. Description: Binding affinity to calf thymus DNA at 1.5 x 10^-5 M by circular dichroism analysis. Format: nucleic-acid assay. The note with it: Bos taurus. The procedure, abridged:
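Circular dichroism spectra recorded on ct-DNA at 1.5 × 10^-4 M, alone and with compound at 1.5 × 10^-5 M. Spectra compared with and without compound.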

Assay [11] concerns HCT-116. Description: Cell cycle arrest in human HCT116 cells assessed as accumulation at G2 phase at 3 uM after 48 hrs using propidium iodide staining by FACS analysis (reference value: 24.09%). Format: functional.
Another assay relates to HeLa. Description: Cytotoxicity against human HeLa cells after 48 hrs by MTT assay. Format: functional, cell-based. On the technique in general: Tetrazolium assays rely on reduction of a dye to a coloured formazan, in cell work by metabolically active cells.
Assay [12] concerns HCT-116. Description: Induction of apoptosis in human HCT116 cells assessed as apoptotic morphology at 3 to 5 uM after 24 hrs by Hoechst […] staining. The format is functional, cell-based. The procedure, abridged: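 HCT116 cells were treated with compound at 3 and 5 µM for 24 h, alongside 24 h untreated controls. Cells were stained with Hoechst 33258 and examined by fluorescence microscopy. Bright blue nuclei from chromatin condensation and karyopyknosis were scored as apoptotic, and uniform light blue nuclei as live.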

Assay [13] relates to HCT-116. Put plainly: Cell cycle arrest in human HCT116 cells assessed as accumulation at G2 phase at 5 uM after 48 hrs using propidium iodide staining by FACS analysis (reference value: 24.09%). The format is functional.
For assay [14], the system named is HCT-116. Description: Cytotoxicity against human HCT116 cells after 48 hrs by MTT assay. Format: functional, cell-based. The settings on record: HCT-116, 48 h.
The test system of another assay is CNE. Put plainly: Cytotoxicity against human CNE cells after 48 hrs by MTT assay. Format: functional, cell-based.
Assay [15] has as its system HCT-116. Description: Induction of apoptosis in human HCT116 cells assessed as necrotic cells at 5 uM after 24 hrs using annexin V-FITC/propidium iodide by flow cytometry (reference value: 2.8%). Format: functional.
The test system of assay [16] is HCT-116. Put plainly: Cell cycle arrest in human HCT116 cells assessed as accumulation at G1 phase at 5 uM after 48 hrs using propidium iodide staining by FACS analysis (reference value: 39.08%). The format is functional.
Assay [17] has as its system DNA. Put plainly: Binding affinity to F32T oligonucleotide DNA assessed as change in melting temperature by FRET assay.
For a further assay, the system named is HUVEC. Put plainly: Cytotoxicity against human HUVEC after 48 hrs by MTT assay. The format is cell-based.
Assay [18] relates to HCT-116. Description: Induction of apoptosis in human HCT116 cells assessed as activation of caspase 3 and 8 after 24 hrs by RT-PCR analysis. The format is functional, cell-based.
For assay [19], the system named is HCT-116. Put plainly: Induction of apoptosis in human HCT116 cells assessed as late apoptotic cells at 5 uM after 24 hrs using annexin V-FITC/propidium iodide by flow cytometry (reference value: 3.3%). The format is functional.
For assay [20], the system named is DNA. Put plainly: Binding affinity to calf thymus DNA at DNA and compound ratio 1:1 to 6:1 by UV-vis absorption spectra analysis. The format is nucleic-acid assay. The note with it: Bos taurus.
The subject of assay [21] is HCT-116. Description: Induction of apoptosis in human HCT116 cells assessed as viable cells at 5 uM after 24 hrs using annexin V-FITC/propidium iodide by flow cytometry (reference value: 90%). The format is functional. The settings on record: HCT-116, 24 h, read-out: Activity.
Assay [22] concerns HCT-116. Put plainly: Induction of apoptosis in human HCT116 cells assessed as change in mitochondrial membrane potential at 3 to 5 uM after 24 hrs by JC-1 staining. The format is functional, cell-based. The procedure, abridged: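 HCT116 cells were exposed for 24 h at 3 and 5 µM, with untreated 24 h controls, then stained with JC-1. Monomer and J-aggregates were excited at 514 and 585 nm. Emission was collected at 515–545 nm (green) and 570–600 nm (red), and cells were imaged by fluorescence microscopy.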

The test system of assay [23] is HCT-116. Description: Cell cycle arrest in human HCT116 cells assessed as accumulation at S phase at 3 uM after 48 hrs using propidium iodide staining by FACS analysis (reference value: 36.84%). Format: functional.
For the next assay, the system named is HepG2. Description: Cytotoxicity against human HepG2 cells after 48 hrs by MTT assay. The format is functional, cell-based. The settings on record: HepG2, 48 h.
A short description of assay [24]: Cytotoxicity against human COLO320DM cells. The format is functional, cell-based. The note with it: COLO 320DM.
Assay [25] deals with HCT-116. Description: Cytotoxicity against human HCT116 cells. The format is functional, cell-based.

Structures are written as SMILES. Activity calls are given as the source filed them. No cut-off for these calls is given here. Where only a bound is given, the exact number is not on record here.

The IC50 is the concentration that inhibits the measured activity by half. For orientation: ΔTm means the change in melting temperature against a reference sample. For the compound `CCOP(=O)(OCC)C(NC(=O)c1cc(O)c2c(c1)C(=O)c1cccc(O)c1C2=O)c1cccc(OC)c1` (stereo unspecified), the IC50 in [1] was 28.3 µM; in the assay on HeLa, 19.3 µM; in the assay on HCT-116 [14], 5.32 µM; with CNE it was 24.1 µM; with HUVEC it was more than 100 µM; in the assay on HepG2, 22.1 µM. Also, the Activity in the assay on HCT-116 [2] was 4%; in the assay with HCT-116 [4], 10.5%; in the assay with HCT-116 [5], 33.5%; with HCT-116 [7], 45.26%; in the assay on HCT-116 [8], 32.44%; in the assay with HCT-116 [9], 32.5%. Moreover, the Activity with HCT-116 [11] is 20.09%; in the assay with HCT-116 [13], 17.9%; with HCT-116 [15], 2.6%; in the assay on HCT-116 [16], 49.67%; with HCT-116 [18], “Dose-dependent effect”; in the assay with HCT-116 [19], 6.5%. The Activity in the assay on HCT-116 [23] came out at 34.66%. In addition, the Kq in the assay on DNA [3] was 1660. Also, the viability at 3 µM in the assay with HCT-116 [6] came to 53%. Besides, the outcome with DNA [10], with HCT-116 [12] and in the assay on HCT-116 [22] was Active. Also, in the assay on DNA [17], the ΔTm was found to be 3.1 °C. Further, the Kb in the assay with DNA [20] turned out to be 1.03 ×10⁴ /M. Moreover, the viability at 5 µM in the assay on HCT-116 [21] amounted to 57.5%.

`O=C(O)c1cc(O)c2c(c1)C(=O)c1cccc(O)c1C2=O` [RHEIN]: the IC50 in assay [24] is 62.5 µM; in the assay on HCT-116 [25], 135 µM; in the assay on HUVEC it was 89.7 µM. Besides, in the assay on DNA [17], the ΔTm came to 2 °C.
